Measured values from the array DNA melting data of Ke et al. (doi:10.1101/2024.01.08.574731).

Key:
[1] = folding enthalpy; higher = less favourable; fluorescence melt of hairpins on a sequencing array, two-state fit; settings: sodium 0.088 M
Procedure, shortened: (§1)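 Melting temperature and folding enthalpy were obtained by bootstrapped two-state fitting. Fits used Cy3 fluorescence of library hairpins with annealed Cy3 and quencher oligos on a sequenced MiSeq flow cell, imaged in 50 mM Na-HEPES pH 8.0, 25 mM NaCl in 2.5 °C steps up to 60 °C and normalised to pre-quench Cy3 and control constructs. Four replicates were combined by inverse-variance weighting, and fitted temperatures were raised by 9.35 °C to match UV melts.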

[2] = melting temperature; fluorescence melt of hairpins on a sequencing array, two-state fit, raised by 9.35 °C to match UV melts; settings: sodium 0.088 M
Procedure, shortened: as §1

Row | Sequence | folding enthalpy [1] [kcal/mol] | Tm [2] [°C]
1 | GCCCGGCGAAAGCCGGC (((.(((....)))))) | -6.9 | 65.7
2 | GCCCGGCGAAAGCTGTGC ((.(.((....)).).)) | -19.7 | 40.9
3 | GCCCGGCGAAAGCTTGGC (((..((....))..))) | -18.8 | 52.4
4 | GCCCGGGGAAACCCGGAC (.(((((....))))).) | -13.4 | 51.3
5 | GCCCGGGGAAACCTGGGC ((((.((....)).)))) | -52.3 | 62.3
6 | GCCCGTCGAAAGACAGGC (((.(((....))).))) | -39 | 55.3
7 | GCCCTAGCGAAAGCTGGC (((..(((....)))))) | -13.7 | 48
8 | GCCCTAGGAAACTAAGGC (((.(((....))).))) | -21.1 | 34
9 | GCCCTCCGAAAGGATGGC (((.(((....))).))) | -37.5 | 55
10 | GCCCTCGGAAACAAGGGC (((((.(....).))))) | -35.8 | 49.6
11 | GCCCTGACGAAAGTCGGC (((..(((....)))))) | -13.6 | 48.9
12 | GCCCTGCGAAAGCATTGC ((..(((....)))..)) | -8.56 | 29.3
13 | GCCCTGCGAAAGCCAGGC (((..((....))..))) | -15.7 | 53
14 | GCCCTGCGAAAGCCGCGC ((.(.((....)).).)) | -10.3 | 34.9
15 | GCCCTGCGAAAGCGTGGC (((..((....))..))) | -21.1 | 55.6
16 | GCCCTTCGAAAGAAAGGC (((.(((....))).))) | -28.5 | 45.1
17 | GCCCTTGAAAAAGGGC ((((((....)))))) | -36 | 68
18 | GCCGAAGAAATTCGGC ((((((....)))))) | -33.9 | 67.4
19 | GCCGAAGCGAAAGCTGGC (((..(((....)))))) | -31.6 | 57.1
20 | GCCGAATCGAAAGATGGC (((..(((....)))))) | -26.3 | 46.2
21 | GCCGACGAAAGTCGTGGC ((((((....)))..))) | -16.3 | 57
22 | GCCGACGGAAACATCGGC (((((.(....).))))) | -38.6 | 53
23 | GCCGACGGAAACGTTGGC (((.(((....))).))) | -45.5 | 63.9

Row | Sequence | folding enthalpy [1] [kcal/mol] | Tm [2] [°C]
24 | GCCGAGCGAAAGCCCCGC ((.(.((....)).).)) | -12.1 | 32.2
25 | GCCGAGCGAAAGCTGGGC (((.(((....))).))) | -30 | 68
26 | GCCGAGCGAAAGCTTAGC ((..(((....)))..)) | -14.7 | 39.9
27 | GCCGAGGGAAACCTTGGC (((.(((....))).))) | -35.4 | 58.3
28 | GCCGAGGGAAACTTCGGC (((((.(....).))))) | -46.2 | 56.8
29 | GCCGATGCGAAAGCAGGC (((..(((....)))))) | -20.1 | 58.5
30 | GCCGATGGAAACACCGGC ((((.((....)).)))) | -42.9 | 52.4
31 | GCCGCAGGAAACCACGGC ((((..(....)..)))) | -20.4 | 42.1
32 | GCCGCAGGAAACCGCGGC (((((.(....).))))) | -32.1 | 67.8
33 | GCCGCCGAAAGGCAGGGC ((((((....)))..))) | -20.3 | 66.8
34 | GCCGCCGAAAGGCCAGGC ((((((....)))..))) | -20.4 | 56.1
35 | GCCGCCGAAAGGCCGGGC ((((((....)))..))) | -16.9 | 60.4
36 | GCCGCCGAAAGGCTGGC ((((((....))).))) | -20.8 | 69.2
37 | GCCGCGCGAAAGCACCGC ((.(.((....)).).)) | -13.8 | 46.5
38 | GCCGCGCGAAAGCCCCGC ((.(.((....)).).)) | -7.57 | 33.3
39 | GCCGCGCGAAAGCGTAGC ((..(((....)))..)) | -13.8 | 48.9
40 | GCCGCGCGAAAGCGTCGC ((..(((....)))..)) | -10.1 | 58
41 | GCCGCGCGAAAGCGTTGC ((..(((....)))..)) | -14.6 | 44.1
42 | GCCGCGCGAAAGCTCAGC ((.(.((....)).).)) | -10.8 | 35.1
43 | GCCGCGGGAAACCACGGC ((((.((....)).)))) | -38.4 | 63.6
44 | GCCGCGGGAAACCGCGAC (.(((((....))))).) | -10.8 | 59.7
45 | GCCGCTGGAAACAGTGGC (((.(((....))).))) | -50.7 | 62.9
